Data reported in PMC5614685 (Biochemistry and Biophysics Reports, 2017).
Where two headings read alike, the source gives them in different places. Bridge positions count the residues as written; N and C are the ends. Ends that are not written are not given here. Peptide text beside a SMILES is read from it.

What was measured:
[1] = molecular target: T1, ActRIIB-Fc (Homo sapiens, UniProt Q13705); assay: SPR binding assay, ActRIIB-Fc
T1 sequence (Q13705 19-135): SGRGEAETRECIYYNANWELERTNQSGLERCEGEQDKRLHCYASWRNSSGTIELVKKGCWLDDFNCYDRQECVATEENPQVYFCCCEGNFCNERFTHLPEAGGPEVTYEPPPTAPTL
Procedure, shortened: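 ActRIIB-Fc immobilized on a CM5 chip by amine coupling to about 3000 RU in PBS/0.01% P20 at 22 °C. Peptide concentration series injected in PBS/0.01% P20/1% DMSO at 75 μL/min: 60 s contact, up to 60 s dissociation. Double-referenced data globally fitted to a 1:1 model for kon and koff, KD = koff/kon. For fast off-rates, KD from a steady-state 1:1 fit.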

[2] = molecular target: T2, ActRIIA-Fc (Homo sapiens, UniProt P27037); assay: SPR binding assay, ActRIIA-Fc
Procedure, shortened: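 ActRIIA-Fc amine-coupled to a CM5 chip to about 9000 RU in PBS/0.01% P20 at 22 °C. Peptide concentration series run in PBS/0.01% P20/1% DMSO at 75 μL/min: 60 s association, up to 60 s dissociation. Sensorgrams double-referenced and globally fitted to a 1:1 model, KD = koff/kon. For fast off-rates, KD taken from a 1:1 steady-state fit.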

[3] = molecular target: T1, ActRIIB-Fc; assay: Plate ELISA, ligand binding of ActRIIB-Fc; conditions: ligand directly coated; HRP anti-human IgG Fc, chemiluminescence
[4] = molecular target: T2, ActRIIA-Fc; assay: Plate ELISA, ligand binding of ActRIIA-Fc; conditions: ligand directly coated; HRP anti-human IgG Fc, chemiluminescence
Procedure, shortened: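 Wells coated directly with each ligand overnight at 4 °C, then blocked with 0.5% BSA in PBS for 2 h at room temperature. ActRIIA-Fc added, then washed three times with PBST. Bound Fc protein detected with HRP goat anti-human IgG Fc (5000-fold dilution in 0.5% BSA/PBS) and a chemiluminescence reagent.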

[5] = system: mice; conditions: injection to mice; ref Suragani et al. [9]; cited from earlier work
[6] = molecular target: ActRIIA-Fc (UniProt P27037); assay: SPR
ActRIIA-Fc (UniProt P27037), sequence (P27037 20-135): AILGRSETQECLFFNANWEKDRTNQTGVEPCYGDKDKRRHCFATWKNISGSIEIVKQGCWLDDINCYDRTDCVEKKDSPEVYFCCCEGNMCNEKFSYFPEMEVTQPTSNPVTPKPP

[7] = molecular target: T3, ActRIIB-Fc (extracellular domain of human ActRIIB, activin receptor type-2B, fused to human IgG-Fc) (human, UniProt Q13705 19-135); assay: SPR
T3 sequence: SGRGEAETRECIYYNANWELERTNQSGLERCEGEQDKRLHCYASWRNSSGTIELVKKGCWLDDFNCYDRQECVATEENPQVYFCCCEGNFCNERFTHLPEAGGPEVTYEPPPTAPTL

[8] = molecular target: T3, ActRIIB-Fc (extracellular domain of …); assay: SPR; remark: listed apart in the source
[9] = system: ActRIIB-Fc/ActRIIA-Fc; conditions: ref [3]; cited from earlier work

For `CC[C@H](C)[C@@H]1NC(=O)[C@H](CCCNC(=N)N)NC(=O)[C@H](CCCNC(=N)N)NC(=O)[C@H](C(C)C)NC(=O)[C@H](CO)NC(=O)[C@H]([C@@H](C)O)NC(=O)CNC(=O)[C@H](Cc2ccccc2)NC(=O)[C@@H](NC(=O)[C@@H](N)C(C)C)CSSC[C@@H](C(=O)N[C@H](C(=O)O)C(C)C)NC1=O` [AR2mini] (H-VCFGTSVRRICV-OH; disulfide 2-11), the koff [1] was > 0.1 s⁻¹.

With `C[C@@H]1NC(=O)[C@H](CCCNC(=N)N)NC(=O)[C@H]([C@@H](C)O)NC(=O)[C@@H](NC(=O)[C@H](CCC(N)=O)NC(=O)[C@H](Cc2ccccc2)NC(=O)[C@@H]2CCCN2)CSSC[C@@H](C(=O)N[C@H](C(=O)N[C@@H](CCCCN)C(=O)N[C@@H](CO)C(=O)O)[C@@H](C)O)NC(=O)[C@H](Cc2ccc(O)cc2)NC(=O)[C@H](Cc2ccc(O)cc2)NC(=O)[C@H](Cc2c[nH]c3ccccc23)NC(=O)CNC(=O)[C@H](CC(=O)O)NC(=O)[C@H](CCCNC(=N)N)NC1=O` [AR8] (H-PFQCTRARDGWYYCTKS-OH; disulfide 4-14) the koff [1] was > 0.1 s⁻¹.

With `CC(C)C[C@@H]1NC(=O)[C@H]([C@@H](C)O)NC(=O)[C@H](CCCCN)NC(=O)[C@@H]2CCCN2C(=O)[C@H](Cc2c[nH]c3ccccc23)NC(=O)[C@@H](NC(=O)[C@H](CCCCN)NC(=O)[C@H](Cc2ccc(O)cc2)NC(=O)[C@@H](N)Cc2c[nH]cn2)CSSC[C@@H](C(=O)N[C@@H](Cc2c[nH]c3ccccc23)C(=O)N[C@@H](CC(N)=O)C(=O)N[C@@H](Cc2c[nH]cn2)C(=O)O)NC(=O)[C@H](CCCCN)NC(=O)[C@H](Cc2ccccc2)NC1=O` [AR9] (H-HYKCWPKTLFKCWNH-OH; disulfide 4-12) the koff [1] was 0.049 s⁻¹ and the Kd [2] was > 100 µM.

In the case of “GDF11: growth differentiation factor 11, R&D Systems (1958-GD)”, the “binding to ActRIIB-Fc (plate ELISA), in words” value (“binding to ActRIIB-Fc” for short) [3] is listed as “binds to activin A, MSTN, and GDF11 in a concentration-dependent manner”, the “binding to ActRIIA-Fc (plate ELISA), in words” value (from here on “binding to ActRIIA-Fc”) [4] is listed as “binds to activin A and GDF11” and the “anemia, in words” value [5] is listed as “causes anemia”.

With “MSTN: recombinant mature human MSTN (myostatin), ActRIIB ligand” the “binding to ActRIIB-Fc” value [3] was “binds to activin A, MSTN, and GDF11 in a concentration-dependent manner” and the “binding to ActRIIA-Fc” value [4] was “but not MSTN”.

With “activin A: ActRIIB ligand, purchased from R&D Systems (338-AC)” the “binding to ActRIIB-Fc” value [3] was “binds to activin A, MSTN, and GDF11 in a concentration-dependent manner” and the “binding to ActRIIA-Fc” value [4] was “binds to activin A and GDF11”.

VCFGTSVRRICV-OH (disulfide 2-11 (inferred)) [AR2mini] showed a Kd [6] of 19 µM and a Kd [7] of 1.8 µM.

PFQCTRARDGWYYCTKS-OH (disulfide 4-14 (inferred)) [AR8] showed a Kd [8] of 3.6 µM and a Kd [6] of 18 µM.

For VCDGTSVPRICV-OH (disulfide 2-11 (inferred)) [AR2mut], the Kd [7] was > 100 µM.

For HYKCWPKTLFKCWNH-OH (disulfide 4-12 (inferred)) [AR9], the Kd [7] was 0.86 µM.

B1: BMP9: bone morphogenetic protein 9, R&D Systems (3209-BP) (protein, UniProt Q9UK05 320-429, looked up)
Growth/differentiation factor …: SAGAGSHCQKTSLRVNFEDIGWDSWIIAPKEYEAYECKGGCFFPLADDVTPTKHAIVQTLVHLKFPTKVGKACCVPTKLSPISVLYKDDMGVPTLKYHYEGMSVAECGCR
For B1, the “PPI with ActRIIB-Fc/ActRIIA-Fc, in words” value [9] is given as “have been previously reported”.
